Screening data from PubChem.
Sampled rows, rich in hits. Any-hit rate of the full collection: about 2.9%.
rRNA inh HTS – reduced GFP signal of wild-type E. coli, primary screen, bacterial rRNA inhibitor project, GFP/RFP fluorescence, OD600, single point; E. coli WT GFP vs humanized-ribosome RFP mutants, 24 h; stronger effect = lower value; DMSO median 0, no signal -100; GFP signal change (wild-type ribosome), % (no concentration beside the values); AID 720706, 2013; hit rate 1.6% among 350,000;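 active = significant combined selectivity score with lowered wild-type GFP, culture density cut under 30%, mutant RFP and density less affected; inactive = any of these conditions unmet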
Vif inh – HIV Vif self-association inhibitors, primary screen, imaging, HEK293T, single point; inhibition, % at 7.49 µM; HEK293T cells, Vif self-association by quenched fluorescence, 24 h; hit rate 0.35% among 340,000; in the data active = inhibition above about 50%, passing the limit was not always enough; inconclusive = no clear call, values can overlap the other calls; inactive = below about 31%
PglD inh – C. jejuni PglD acetyltransferase inhibitors, primary screen, biochemical, DTNB colorimetric, single point; purified PglD enzyme, DTNB colorimetric CoA detection; inhibition, % at 12.5 µM; hit rate 0.098% among 360,000; AID 602405, 2012; in the data active = inhibition above about 16%, passing the limit was not always enough; inconclusive = no clear call, values can overlap the other calls
FGF22 binding – binders of human FGF22 protein, primary screen, FGF22 synaptogenesis inhibitor project, biophysical, thermal shift, single point | recombinant FGF22 thermal shift, SYPRO orange fluorescence; percent of sucrose octasulfate shift, DMSO zero | activity (Tm shift, normalised), % at 9.99 µM | hit rate 1.5% among 340,000 | AID 651658, 2012;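 active = mean Tm shift, scaled 0 neutral to 100 positive control, at about 1.3% or above, every replicate too, limit read from the data; inconclusive = no clear call, values can overlap the other calls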
Target sequence (Q9HCT0 whole entry, looked up): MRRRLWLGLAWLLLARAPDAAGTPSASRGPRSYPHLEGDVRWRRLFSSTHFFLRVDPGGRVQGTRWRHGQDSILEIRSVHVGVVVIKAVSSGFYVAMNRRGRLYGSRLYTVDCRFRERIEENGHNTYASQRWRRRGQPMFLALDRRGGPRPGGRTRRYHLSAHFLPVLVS
PGC1a acetyl inh – inhibitors of PGC1a acetylation signal, primary screen, cell-based, U2OS, AlphaScreen, inhibitor mode; AlphaScreen anti-acetyl-lysine; with virally co-expressed GCN5 acetyltransferase; inhibition, % at 15.6 µM; hit rate 0.17% among 350,000;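 active = every replicate shows inhibition of at least 40%; inconclusive = mean inhibition at least 40% but some replicate below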;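 note: 0% = neutral control wells and 100% = positive control wells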
Cneo AK release – Cryptococcus neoformans cell lysis inducers, primary screen, AK release luminescence, single concentration; AID 651654, 2012; lysis activity, % at 15 µM; hit rate 0.2% among 360,000; C. neoformans lysis, adenylate kinase release luminescence, 4 h; normalised: neutral wells 0, clomiphene wells 100;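 active = mean lysis activity across replicates of at least 80%, whatever share of replicates individually reach that level; inactive = mean lysis activity below 80%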
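read-out = cell lysis signal | test system = log-phase Cryptococcus neoformans yeast cells | input = cells at 5 × 10^6 per mL | medium = fresh YPD growth medium | signal = luminescent adenylate kinase detection reagent | timing = 4 h at 37 °C static, read 1 h later | dosing = single dose | controls = Clomiphene as positive lysis control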
The depositor's hits bear a star; ? = inconclusive; . = not tested or not shown; + = active, no number.

SMILES	rRNA inh HTS	Vif inh	PglD inh	FGF22 binding	PGC1a acetyl inh	Cneo AK release
COc1ccc(CCNC(=O)c2ccc(Cl)c(S(=O)(=O)N3CCCC3)c2)cc1	-29*	-9	-4	0	-3	0
C[C@@H]1CN([C@H](C)CO)C(=O)c2cc(NC(=O)Cc3cn(C)c4ccccc34)ccc2O[C@@H]1CN(C)C(=O)Nc1cccc2ccccc12	-1	.	-1	0	9	0
COc1ccc(Nc2nc3cc(-c4ccsc4)sc3c(=O)n2C)cc1OC	-21*	16	-3	0	-11	-11
O=S(=O)(c1ccc(Cl)cc1Cl)n1ccc2cccnc21	12	-5	7	43*	.	-3
NS(=O)(=O)c1ccc(Nc2nc(-c3ccc4ccccc4c3)cs2)cc1	.	-5	0	.	1	1
CO[C@@H]1CN(C)C(=O)c2cc(NC(=O)C3CC3)ccc2OC[C@@H](C)N(C(=O)c2ccncc2)C[C@@H]1C	-1	.	-1	0	9	0
CC(=O)Nc1ccc2c(c1)C(=O)N(C)C[C@H](C)[C@@H](CN(C)C(=O)NC(C)C)O2	0	.	.	.	.	.
O=C(c1ccccc1)c1c(O)nc(-c2ccccc2)n(-c2ccccc2)c1=O	-25*	2	1	0	.	2
S=C(Nc1ccc(Nc2ccccc2)cc1)Nc1ccccn1	-32*	-6	.	43*	-6	.
O=C(N[C@H]1CC[C@H](CCn2cc(-c3ccccn3)nn2)O[C@@H]1CO)c1ccccc1	-1	.	4	0	4	-1
C[C@@H]1CN([C@@H](C)CO)C(=O)c2cc(NS(=O)(=O)c3ccccc3)ccc2O[C@@H](C)CCCCO[C@@H]1CN(C)C(=O)Nc1ccc2c(c1)OCO2	3	.	-1	0	8	-7
C=CCn1c(C)cc(C2=NNC(=Nc3ccc(C)cc3)SC2)c1C	10	-3	.	43*	-5	.
COC(=O)CC1(c2ccc(OC)cc2)C(=O)c2ccccc2C1=O	-26*	12	0	0	1	2
Cc1ccc(CNC(=O)CCCC(=O)Nc2cc(C)on2)cc1	8	21	.	43*	-2	.
C[C@@H]1CN([C@@H](C)CO)C(=O)Cc2cc(NC(=O)Nc3cccc4ccccc34)ccc2O[C@H]1CN(C)Cc1ccncc1	-6	.	14	2.4*	-2	13
CC(C)NC(=O)Nc1ccc2c(c1)C(=O)N([C@H](C)CO)C[C@H](C)[C@H](CN(C)C(=O)c1ccncc1)OCCCC[C@H](C)O2	-1	.	-4	0	-1	-1
O=C(C[C@H]1C=C[C@H](NC(=O)C2CCC2)[C@@H](CO)O1)Nc1nccs1	0	.	-6	0	4	0
S=C(NCc1ccco1)Nc1ccc(Br)cc1Cl	-37*	16	.	0	3	.
Cc1noc(C)c1NC(=O)N(C)C[C@H]1Oc2c(NS(=O)(=O)c3cn(C)cn3)cccc2C(=O)N([C@H](C)CO)C[C@H]1C	2	.	13	0	-1	-4
COc1cc(C)c(NC(=S)Nc2ccc(Cl)c(Cl)c2)cc1OC	-28*	-5	.	0	.	.
CCOC(=O)NNC(=O)CCn1c2c(c3ccccc31)CCCC2	-17*	-11	.	0	.	.
O=C(O)c1ccc(N/N=C/C=C/c2ccccc2[N+](=O)[O-])cc1	-8	54*	-8	0	-1	2
Cc1ccc(C2=NN(S(=O)(=O)c3ccccc3)C(c3ccccc3O)C2)cc1 (configuration not stated)	-47	4	.	44*	.	.
CC(CN)(NS(=O)(=O)c1ccccc1)c1ccccc1 (configuration not stated)	11	66*	15	0	.	1
COc1cc(C)ccc1S(=O)(=O)N1CCN(C23CC4CC(CC(C4)C2)C3)CC1	-32*	8	-1	0	-1	-7
SMILES	rRNA inh HTS	Vif inh	PglD inh	FGF22 binding	PGC1a acetyl inh	Cneo AK release
CCN(CC)c1ccc(/C=N/N2CCOCC2)cc1	.	8	4	.	2	0
O=C(C1CC1)N1C[C@H]2[C@@H](c3ccccc31)[C@H](CO)N2C(=O)c1cccc(F)c1	5	.	1	.	3	-2
COc1ccc(Cl)cc1NC(=O)C1CC(c2c(F)cccc2Cl)=NO1 (configuration not stated)	-30*	3	-2	0	-2	-4
Cc1cc(C)nc(/N=C(/NC(=O)c2ccccc2)Nc2ccccc2)n1	.	.	-2	.	6	-1
CC(C)NC(=O)N1C[C@@H]2C(c3ccccc3)[C@H](C1)N2CC(F)(F)F (some centres not stated)	-1	.	.	.	.	.
CCOC(=O)[C@]12Cc3c(cc(OC)c(OC)c3OC)[C@H]1N(CCC(=O)OC)C(=O)c1cc(OC)ccc12	-24*	.	.	0	.	.
O=C(C[C@H]1C=C[C@H](NC(=O)Nc2cc(F)ccc2F)[C@H](CO)O1)NCc1ccccn1	0	.	0	0	-5	0
COc1ccc(NC(=O)N(C)C[C@@H]2Oc3ccc(NC(=O)NC4CCCCC4)cc3CC(=O)N([C@H](C)CO)C[C@H]2C)cc1	0	.	-8	0	-9	-14
Cc1cccc(N=NC(=S)NNc2cccc(C)c2)c1	-20*	10	.	0	8	.
COc1ccc(S(=O)(=O)N(C)C[C@@H]2OCCCC[C@H](C)Oc3ccc(NC(=O)Nc4ccc(C(F)(F)F)cc4)cc3C(=O)N([C@@H](C)CO)C[C@H]2C)cc1	-1	.	6	1	-20	4
CCCNC(=O)Nc1ccc2c(c1)C(=O)N(C)C[C@H](OC)[C@@H](C)CN(C(=O)CC)[C@@H](C)CO2	4	.	2	.	22	99*
O=C(NCCc1ccccc1)[C@@H]1[C@@H](CO)[C@@H]2Cn3c(cccc3=O)[C@H]1N2C(=O)C1CC1	-2	.	-3	0	.	-4
COc1ccc(CN2CC3(CCN(S(=O)(=O)c4ccc(C)cc4)CC3)c3c([nH]c4cc(OC)ccc34)[C@@H]2CO)cc1	-50	.	.	.	.	.
CC(=O)c1sc(NC(=O)c2ccc(C)c(C)c2)nc1C	20	-8	.	44*	.	.
COc1cc(/C=C2\S/C(=N/S(=O)(=O)Cc3ccccc3)NC2=O)c([N+](=O)[O-])cc1OC	-13	-2	0	1	9	3
CCOc1ccc(NC(=O)C(CC)n2nc(C)c3c(C)n(-c4ccccc4)nc3c2=O)cc1 (configuration not stated)	-23*	-1	3	0	3	1
CCn1c(Cc2cccs2)nnc1SCC(=O)NC(C)(C)C	10	8	.	43*	.	.
Cc1cc(/C=C2\SC(=S)NC2=O)c(C)n1-c1ccccc1	-14	5	-10	0	14	-13
Cc1ccc(C(=O)OCc2c(C)noc2C)cc1NC(=O)c1ccco1	3	-3	.	44*	-2	.
COc1ccc(Nc2cnn(-c3nc4ccccc4s3)c(=O)c2Cl)cc1	-25*	-9	6	0	-13	2
O=C1CSc2ccc(S(=O)(=O)NCc3ccc(Cl)cc3)cc2N1	-30*	-1	.	0	.	.
NC(=O)c1ccsc1NC(=O)CSc1ccccc1F	-16	-3	-4	.	-5	1
